Test results: ChEMBL document CHEMBL1129731, “The chemistry of pseudomonic acid. 17. Dual-action C-1 oxazole derivatives of pseudomonic acid having an extended spectrum of antibacterial activity” (J Med Chem, 1996)
Converted amounts (≈) assume the structure as drawn.

Columns and labels:
[1] = test system: Klebsiella pneumoniae; assay: compound was tested for antibacterial activity against Klebsiella pneumoniae E70.; type: functional
Procedure, shortened: (§1)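 Broth microdilution in Mueller–Hinton broth; overnight broth cultures added to final 5 × 10^5 cfu/mL; incubated 37 °C, 18 h. MIC (µg/mL) taken as lowest concentration inhibiting growth.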

[2] = test system: Staphylococcus aureus; assay: compound was tested for antibacterial activity against Staphylococcus aureus F 89.; type: functional; procedure, shortened: as §1
[3] = test system: Escherichia coli; assay: compound was tested for antibacterial activity against Escherichia coli DC0.; type: functional
[4] = test system: Mus musculus; assay: Pharmacokinetic parameter Cmax was determined in blood level in mouse after subcutaneous administration.; type: ADME, organism-based; set-up: route subcutaneous; details: in vivo, sc
Procedure, shortened: (§2)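 CD1 male mice (18–22 g), nonfasted, groups of five; 50 mg/kg in 0.2 mL, dissolved in 10% ethanol then diluted 1:9 with 1% HPMC in water (po) or PBS pH 7.3 (sc). Blood sampled 5–240 min; levels by Bacillus subtilis agar bioassay (pH 7.0, 30 °C overnight) against standards in heparinized mouse blood.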

[5] = test system: Staphylococcus aureus; assay: compound was tested for antibacterial activity against Staphylococcus aureus NCTC 6571.; type: functional; procedure, shortened: as §1
[6] = Pharmacokinetic parameter Tmax was determined in blood level in mouse after subcutaneous administration.; type: ADME, organism-based; details: sc; procedure, shortened: as §2
[7] = test system: Mus musculus; assay: Total […] dose against Staphylococcus aureus after sc administration (1+5 hr post infection) to mouse; details: in vivo
[8] = test system: Haemophilus influenzae; assay: compound was tested for antibacterial activity against Haemophilus influenzae Q1.; type: functional
Procedure, shortened: (§3)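 Broth microdilution in Mueller–Hinton broth supplemented (final) with 5% heat-inactivated horse serum, 0.02 mg/mL hematin and 0.08 mg/mL NAD; inoculum 5 × 10^5 cfu/mL from overnight broth cultures; 37 °C for 18 h; MIC (µg/mL) read as lowest concentration inhibiting growth.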

[9] = test system: Pseudomonas aeruginosa; assay: compound was tested for antibacterial activity against Pseudomonas aeruginosa K799 wt.; type: functional; procedure, shortened: as §1
[10] = Pharmacokinetic parameter Cmax was determined in blood level in mouse after oral administration.; type: ADME, organism-based; set-up: route oral; procedure, shortened: as §2
[11] = test system: Staphylococcus epidermidis; assay: compound was tested for antibacterial activity aagainst Staphylococcus epidermidis PHLN 20.; type: functional; procedure, shortened: as §1
[12] = test system: Escherichia coli; assay: compound was tested for antibacterial activity against Escherichia coli DC2.; type: functional; procedure, shortened: as §1
[13] = test system: Staphylococcus aureus; assay: compound was tested for antibacterial activity against Staphylococcus aureus C 37.; type: functional
[14] = biological target: T1, Isoleucine--tRNA ligase (Staphylococcus aureus, UniProt P41972); assay: compound was tested for inhibitory activity of isoleucyl-tRNA synthetase (IRS).; type: functional
T1 sequence (P41972 whole entry): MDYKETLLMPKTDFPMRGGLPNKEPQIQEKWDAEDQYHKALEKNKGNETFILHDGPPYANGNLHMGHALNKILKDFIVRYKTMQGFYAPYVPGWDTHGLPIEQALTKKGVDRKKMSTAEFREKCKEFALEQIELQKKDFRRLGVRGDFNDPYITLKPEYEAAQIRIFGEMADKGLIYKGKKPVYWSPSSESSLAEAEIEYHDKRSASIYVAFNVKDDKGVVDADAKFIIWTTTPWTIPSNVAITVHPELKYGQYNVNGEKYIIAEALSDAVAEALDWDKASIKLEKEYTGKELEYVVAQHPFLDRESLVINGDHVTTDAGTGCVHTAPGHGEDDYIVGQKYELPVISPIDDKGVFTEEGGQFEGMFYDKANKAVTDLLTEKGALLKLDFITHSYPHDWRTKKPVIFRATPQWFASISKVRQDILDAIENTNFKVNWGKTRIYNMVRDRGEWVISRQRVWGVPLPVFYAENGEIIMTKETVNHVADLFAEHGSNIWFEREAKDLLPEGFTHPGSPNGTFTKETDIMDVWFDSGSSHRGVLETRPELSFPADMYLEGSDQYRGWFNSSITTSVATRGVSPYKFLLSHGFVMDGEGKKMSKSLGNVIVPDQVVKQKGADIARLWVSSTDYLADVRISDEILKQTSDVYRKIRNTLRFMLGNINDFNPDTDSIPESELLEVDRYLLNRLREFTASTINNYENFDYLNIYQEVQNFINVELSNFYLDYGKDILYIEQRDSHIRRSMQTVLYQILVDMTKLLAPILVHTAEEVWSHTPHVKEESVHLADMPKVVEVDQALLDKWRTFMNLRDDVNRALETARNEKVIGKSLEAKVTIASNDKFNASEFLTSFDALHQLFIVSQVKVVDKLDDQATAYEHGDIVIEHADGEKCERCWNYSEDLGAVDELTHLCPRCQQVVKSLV

[15] = test system: Streptococcus pneumoniae; assay: compound was tested for antibacterial activity against Strep. pneumoniae 1761.; type: functional; procedure, shortened: as §3
[16] = Pharmacokinetic parameter Tmax was determined in blood level in mouse after oral administration.; type: ADME, organism-based; procedure, shortened: as §2
[17] = test system: Mus musculus; assay: Pharmacokinetic parameter AUC was determined in blood level in mouse after subcutaneous administration.; type: ADME, organism-based; details: in vivo, sc; procedure, shortened: as §2
[18] = test system: Mus musculus; assay: Pharmacokinetic parameter AUC was determined in blood level in mouse after oral administration.; type: ADME, organism-based; details: in vivo; procedure, shortened: as §2
[19] = test system: Enterococcus faecalis; assay: compound was tested for antibacterial activity against Ent. faecalis I; type: functional; procedure, shortened: as §1
[20] = test system: Moraxella catarrhalis; assay: compound was tested for antibacterial activity against Moraxella catarrhalis 1502.; type: functional; procedure, shortened: as §3
[21] = test system: Mus musculus; assay: Total […] dose against Staphylococcus aureus after […] administration (1+5 hr post infection) to mouse; type: organism-based; details: in vivo, po
Procedure, shortened: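 CD1 male mice, groups of five, infected ip with S. aureus Smith, 1.3 × 10^10 cfu (po groups) or 5 × 10^9 cfu (sc groups); dosed po or sc at 1 + 5 h postinfection, 0.2 mL/mouse. CD50 = total dose protecting 50% of mice from death, scored day 2 postinfection.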

[22] = test system: Streptococcus pyogenes; assay: compound was tested for antibacterial activity against Streptococcus pyogenes CN10.; type: functional; procedure, shortened: as §3
[23] = test system: Proteus mirabilis; assay: compound was tested for antibacterial activity against Pr. mirabilis C889.; type: functional; procedure, shortened: as §1
[24] = test system: Bacteroides fragilis; assay: compound was tested for antibacterial activity Bacteroides fragilis NCTC 10581.; type: functional
[25] = test system: Enterobacter cloacae; assay: compound was tested for antibacterial activity against Ent. cloacae N1.; type: functional
[26] = test system: Staphylococcus aureus; assay: Minimum inhibitory activity against Staphylococcus aureus 11481; type: functional; procedure, shortened: as §1
[27] = biological target: T1, Isoleucine--tRNA ligase; assay: Inhibitory activity against isoleucyl-tRNA synthetase (IRS) of Staphylococcus aureus NCTC 6571
[28] = test system: Staphylococcus aureus; assay: Minimum inhibitory activity against Staphylococcus aureus C 7; type: functional; procedure, shortened: as §1
[29] = test system: Staphylococcus aureus; assay: Minimum inhibitory activity against Staphylococcus aureus NCTC 6571; type: functional; procedure, shortened: as §1
[30] = biological target: T1, Isoleucine--tRNA ligase; assay: Inhibitory activity against isoleucyl-tRNA synthetase (IRS) of Staphylococcus aureus 11481; type: functional
[31] = biological target: T1, Isoleucine--tRNA ligase; assay: Inhibitory activity against isoleucyl-tRNA synthetase (IRS) of Staphylococcus aureus; type: functional

Row | MIC [1] [mg/L] | MIC [2] [mg/L] | MIC [3] [mg/L] | MIC [5] [mg/L] | MIC [8] [mg/L] | MIC [9] [mg/L] | MIC [11] [mg/L] | MIC [12] [mg/L] | MIC [13] [mg/L] | MIC [15] [mg/L] | MIC [19] [mg/L] | MIC [20] [mg/L] | MIC [22] [mg/L] | MIC [23] [mg/L] | MIC [24] [mg/L] | MIC [25] [mg/L] | IC50 [31] [nM] | SMILES | other results
1 | > 64 | 4 (≈ 8.36 µM) | 16 (≈ 33.4 µM) | < 0.06 | < 0.06 | > 64 | < 0.06 | < 0.06 | 4 (≈ 8.36 µM) | < 0.06 | 16 (≈ 33.4 µM) | < 0.06 | < 0.06 | > 64 | 2 (≈ 4.18 µM) | 4 (≈ 8.36 µM) |  | C/C(=C\c1ncc(-c2ccc([N+](=O)[O-])o2)o1)C[C@@H]1OC[C@H](C[C@@H]2O[C@H]2[C@@H](C)[C@H](C)O)[C@@H](O)[C@H]1O | Cmax [4]: 30.5 µg/mL; Tmax [6]: 5 min; CD50 [7]: 1.2 mg/kg; Cmax [10]: 28.7 µg/mL; IC50 [14]: 400 mg/L (≈ 836 µM); Tmax [16]: 15 min; AUC [17]: 2407 ug m-1 min-1; AUC [18]: 1734 ug m-1 min-1; CD50 [21]: 3.2 mg/kg
2 | > 64 | 8 (≈ 16.2 µM) | > 64 | 0.125 (≈ 0.253 µM) | < 0.06 | > 64 | < 0.06 | < 0.06 | 8 (≈ 16.2 µM) | < 0.06 | > 64 | < 0.06 | < 0.06 | > 64 | 2 (≈ 4.04 µM) | > 64 |  | C/C(=C\c1ncc(-c2ccc([N+](=O)[O-])s2)o1)C[C@@H]1OC[C@H](C[C@@H]2O[C@H]2[C@@H](C)[C@H](C)O)[C@@H](O)[C@H]1O | MIC [26]: 8 mg/L (≈ 16.2 µM); IC50 [27]: 6.67 nM; MIC [28]: 32 mg/L (≈ 64.7 µM); MIC [29]: 0.13 mg/L (≈ 0.263 µM); IC50 [30]: 243 nM
3 | > 64 | > 64 | 64 (≈ 131 µM) | 0.125 (≈ 0.256 µM) | 0.25 (≈ 0.512 µM) | > 64 | 0.125 (≈ 0.256 µM) | < 0.06 | > 64 | < 0.06 | 32 (≈ 65.5 µM) | 1 (≈ 2.05 µM) | 0.125 (≈ 0.256 µM) | > 64 | > 64 | 32 (≈ 65.5 µM) | 7.98 | C/C(=C\c1ncc(-c2ccc([N+](=O)[O-])cc2)o1)C[C@@H]1OC[C@H](C[C@@H]2O[C@H]2[C@@H](C)[C@H](C)O)[C@@H](O)[C@H]1O | 
4 | 32 (≈ 64.7 µM) | > 64 | 32 (≈ 64.7 µM) | < 0.06 | < 0.06 | > 64 | < 0.06 | < 0.06 | 32 (≈ 64.7 µM) | < 0.06 | 32 (≈ 64.7 µM) | < 0.06 | < 0.06 | 64 (≈ 129 µM) | > 64 | 16 (≈ 32.4 µM) | 6.87 | C/C(=C\c1ncc(-c2cc([N+](=O)[O-])cs2)o1)C[C@@H]1OC[C@H](C[C@@H]2O[C@H]2[C@@H](C)[C@H](C)O)[C@@H](O)[C@H]1O | 
